Hits are enriched below; roughly 2.3% of the tested compounds scored in any of these assays.
TRPC6 activator = activates the mouse TRPC6 cation channel. Q61143. HEK293-TRPC6 membrane potential dye fluorescence; hits give high values. B-score at 10 µM. 0.13% of 310,000 active. AID 2550;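 active = B-score of the integrated fluorescence ratio above library mean plus 3 SD, and starting fluorescence ratio within library mean plus 5 SD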;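 also: higher score means more depolarization so channel activation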
Target sequence (Q61143 whole entry, looked up): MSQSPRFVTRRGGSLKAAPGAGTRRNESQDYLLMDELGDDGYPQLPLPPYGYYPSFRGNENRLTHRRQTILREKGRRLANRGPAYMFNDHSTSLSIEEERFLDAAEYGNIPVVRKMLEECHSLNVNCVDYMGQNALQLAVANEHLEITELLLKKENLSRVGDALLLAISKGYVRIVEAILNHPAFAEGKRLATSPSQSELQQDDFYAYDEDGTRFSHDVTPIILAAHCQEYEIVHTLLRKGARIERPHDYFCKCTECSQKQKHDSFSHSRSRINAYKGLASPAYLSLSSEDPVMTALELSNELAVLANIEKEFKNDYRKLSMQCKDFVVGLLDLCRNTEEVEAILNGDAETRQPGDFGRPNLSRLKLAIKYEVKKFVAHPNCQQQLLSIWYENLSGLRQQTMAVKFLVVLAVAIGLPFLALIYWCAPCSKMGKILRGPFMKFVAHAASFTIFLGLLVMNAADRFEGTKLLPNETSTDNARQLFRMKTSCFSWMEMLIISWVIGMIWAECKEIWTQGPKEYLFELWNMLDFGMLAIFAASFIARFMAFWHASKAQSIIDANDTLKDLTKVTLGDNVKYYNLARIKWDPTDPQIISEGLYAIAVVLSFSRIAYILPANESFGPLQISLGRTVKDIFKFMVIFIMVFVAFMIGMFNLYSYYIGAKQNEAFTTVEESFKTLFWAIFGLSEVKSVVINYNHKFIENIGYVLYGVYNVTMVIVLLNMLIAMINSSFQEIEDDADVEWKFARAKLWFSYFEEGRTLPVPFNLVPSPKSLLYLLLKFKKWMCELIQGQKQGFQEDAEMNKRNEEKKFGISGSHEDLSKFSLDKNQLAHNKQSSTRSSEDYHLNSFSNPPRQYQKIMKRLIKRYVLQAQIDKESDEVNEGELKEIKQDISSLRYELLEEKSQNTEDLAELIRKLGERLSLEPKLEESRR
TRPC4 potent = TRPC4 (mouse) allosteric potentiation | Q9QUQ5 | HEK293 TRPC4beta/mu-opioid, DAMGO EC20, Fluo-4 Ca2+ flux; hits give high values | B-score at 10 µM | 0.42% of 310,000 active;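 active = B-score of calcium response area above 5 SD of library B-scores, with initial fluorescence ratio within 5 SD of library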
TRPC6 inhibitor = mouse TRPC6 channel inhibition; 1.1% of 310,000 active; B-score at 10 µM; Q61143; HEK293-TRPC6, membrane potential dye, ACh-evoked depolarization; hits give low values; AID 2553;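 active = B-score under library mean minus 3 SD, initial fluorescence not abnormally high, positive integrated signal ratio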;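 also: B-score derived from integrated fluorescence ratio over the kinetic read; more negative B-score means stronger inhibition of depolarization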
TRPC4 inh = TRPC4 (mouse) channel inhibition. HEK293 TRPC4beta/mu-opioid, DAMGO-evoked Fluo4 calcium flux; hits give low values. 0.39% of 300,000 active. B-score at 10 µM. Q9QUQ5. AID 2247;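 active = B-score over 3 SD under the library average, no early fluorescence shift, positive overall ratio signal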
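Test system – stable TRPC4beta/mu-opioid receptor HEK293 cells · Probe or stimulus – DAMGO, a submaximal dose followed by a maximal one · Dosing – one concentration per compound · Signal – Fluo4 calcium fluorescence by kinetic imaging, 5 s 1 Hz baseline · Evaluation – per-well B score of integrated baseline-normalized Fluo4 ratio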
TRPC4 agonist = opens the mouse TRPC4 cation channel; B-score at 10 µM; 0.49% of 310,000 active; AID 2237; Q9QUQ5; HEK293 TRPC4beta/mu-opioid, Fluo4 calcium fluorescence; hits give high values;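 active = B-score above 5 SD of library B-scores, and initial fluorescence ratio not above library mean plus 5 SD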;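 also: positive B-score marks a calcium rise read as TRPC4 activation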
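Material: HEK293 stable line with TRPC4beta plus mu-opioid receptor; technique: Fluo4 calcium-sensitive dye fluorescence, kinetic, 1 Hz baseline; timing: Fluo4 dye loading 45 min at room temperature, 110 s recording; controls: assay buffer as low control, maximal DAMGO as high control; read-out: integrated baseline-normalised fluorescence ratio, converted to per-well B score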
TRPC4 spec 2 = mouse TRPC4 off-target activity of TRPC6 inhibitors, second screen; 42% of 920 active; AID 2776; inhibition, % at 10 µM; shares compounds with TRPC6 inhibitor; HEK293 TRPC4/MOR, membrane potential dye fluorescence; channel activated by saturating DAMGO dose;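 active = compounds whose fluorescence signal differed from control wells by over 3 SD, either direction, in both duplicate plates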
TRPC4 spec = tests whether TRPC6 inhibitors also affect mouse TRPC4 | activity change, negative = inhibition, % at 10 µM | HEK293 TRPC4/mu-opioid, membrane potential fluorescence | shares compounds with TRPC6 inhibitor | 61% of 920 active;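 active = rise or fall in signal beyond 3 SD of buffer-only wells in both replicate plates, either sign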;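 also: integrated kinetic ratio of fluorescence range over baseline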
HEK293 MPD ctr 2-1 = parental HEK293 nonspecific activity of TRPC6 inhibitors, second screen | shares compounds with TRPC6 inhibitor | parental HEK293 membrane potential dye fluorescence; maximal acetylcholine challenge after compound addition | signal change vs control, % at 10 µM | 31% of 920 active | AID 2779;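 active = membrane potential signal moving either way by over 3 SD of the maximum-effect control, in both duplicate plates, meaning non-specific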
HEK293 MPD ctr-1 = counter-screen for TRPC6 inhibitors: effect in parental HEK293 cells. parental HEK293 membrane potential dye fluorescence. membrane potential signal change, % at 10 µM. 60% of 920 active. shares compounds with TRPC6 inhibitor. AID 2780;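 active = membrane potential signal shifting up or down by more than 3 SD of buffer-only wells, on both duplicate plates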
HEK293 MPD ctr-2 = counter-screen for TRPC6 modulators: effect in parental HEK293 cells. shares compounds with TRPC6 inhibitor. membrane potential dye fluorescence. membrane potential signal change, % at 10 µM. 51% of 2,400 active. AID 488924;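 active = membrane potential signal moves up or down beyond 5 SD from buffer-only wells, on both duplicate plates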
HEK293 MPD ctr 2-2 = second check of TRPC6 modulator effects in parental HEK293 cells. inhibition, % at 10 µM. shares compounds with TRPC6 inhibitor. AID 488926. 14% of 2,400 active. membrane potential dye fluorescence; after compound, maximal acetylcholine stimulation;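 active = membrane potential signal drops by more than 5 SD from the mean control signal, in both duplicate plates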
TRPC4/MOR mod = tests whether TRPC6 modulators also affect mouse TRPC4 | HEK293 TRPC4/mu-opioid, membrane potential fluorescence | percent change from control (negative = decrease, positive = increase), % at 10 µM | 69% of 2,400 active | shares compounds with TRPC6 inhibitor;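 active = membrane potential signal moved up or down beyond 5 SD of buffer control wells, in both duplicate plates, actives on both sides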
TRPC4/MOR inh 2 = second selectivity test of TRPC6 modulators against mouse TRPC4. shares compounds with TRPC6 inhibitor. HEK293 TRPC4/mu-opioid, membrane potential dye fluorescence; stimulated with maximal-effect DAMGO. inhibition, % at 10 µM. 55% of 2,400 active. AID 488928;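 active = drop in membrane potential signal beyond 5 SD of the control wells in both duplicate plates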;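 also: TRPC4 counter screen for TRPC6 hits run under conditions tuned for TRPC6 not TRPC4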
TRPC6 inh conf = confirmation of mouse TRPC6 inhibitors; shares compounds with TRPC6 inhibitor; HEK293-TRPC6, membrane potential dye, ACh-evoked depolarization; inhibition, % at 10 µM; 43% of 3,300 active; AID 488960;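 active = fluorescence ratio falls more than 5 SD below the full-stimulation control mean, in both duplicate runs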;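 also: integrated fluorescence ratio of peak minus minimum over baseline after agonist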
TRPC6 act confirm = mouse TRPC6 activator confirmation; shares compounds with TRPC6 inhibitor; HEK293-TRPC6 membrane potential dye fluorescence, FDSS; activation, % at 10 µM; 11% of 2,800 active;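 active = ratio signal rise beyond 5 SD above unstimulated control wells' mean, seen in both duplicate runs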
Of the large screens only hits and unclear results are named; the others gave an inactive call (follow-up assays come after a bar, where shown).

CNCc1c(OCc2ccccc2)ccc2ccccc12	TRPC6 inhibitor -7.05, TRPC4 inh -6 | TRPC4 spec 2 44.5% | TRPC4 spec 28.6% | HEK293 MPD ctr 2-1 inactive | HEK293 MPD ctr-1 12.5% | TRPC6 inh conf inactive
CCN(CC)S(=O)(=O)c1ccc(N2CCCCC2)c(NC(=O)c2ccncc2)c1	TRPC6 inhibitor -6.6 | TRPC4 spec 2 inactive | TRPC4 spec 10% | HEK293 MPD ctr 2-1 inactive | HEK293 MPD ctr-1 6.7% | TRPC6 inh conf inactive
CCc1cc(C(c2ccc(OC)c(OC)c2)N2CCOCC2)c(NC(=O)c2ccccc2)s1 (stereo not given)	none
COc1nc(Nc2cccc(F)c2)nc(OC)n1	none
CCCC(c1nnnn1CC1CCCO1)N1CCN(c2nc3ccccc3s2)CC1 (stereo not given)	none
Cc1ccc(C(OCCN(C)C)c2cccc(C(F)(F)F)c2)cc1 (stereo not given)	TRPC6 inhibitor -5.4 | HEK293 MPD ctr-2 inactive | HEK293 MPD ctr 2-2 inactive | TRPC4/MOR mod 18% | TRPC4/MOR inh 2 38% | TRPC6 inh conf inactive
O=C(CNC1CCCC1)Nc1ccc(N2CCCCCC2)cc1	TRPC6 inhibitor -5.3 | HEK293 MPD ctr-2 inactive | HEK293 MPD ctr 2-2 inactive | TRPC4/MOR mod -13% | TRPC4/MOR inh 2 66% | TRPC6 inh conf 66% | TRPC6 act confirm inactive
COc1ccc(-c2cc(C(=O)NCc3ccco3)c3ccccc3n2)cc1OC	none
N#Cc1c(-c2cccs2)nc(SCC(=O)c2cccs2)[nH]c1=O	TRPC6 activator 12.1 | HEK293 MPD ctr-2 114.0% | HEK293 MPD ctr 2-2 inactive | TRPC4/MOR mod 25.5% | TRPC4/MOR inh 2 inactive | TRPC6 inh conf inactive | TRPC6 act confirm 40.0%
CCOc1cc(/C=N/NC(=O)c2ccccn2)ccc1OC(=O)c1ccc(F)cc1	TRPC6 inhibitor -5.33 | HEK293 MPD ctr-2 inactive | HEK293 MPD ctr 2-2 inactive | TRPC4/MOR mod inactive | TRPC4/MOR inh 2 inactive | TRPC6 inh conf inactive | TRPC6 act confirm inactive
CCOC(=O)N1CCN(S(=O)(=O)c2ccc(OCC)cc2)CC1	TRPC6 inhibitor -6.2 | HEK293 MPD ctr-2 inactive | HEK293 MPD ctr 2-2 inactive | TRPC4/MOR mod 31% | TRPC4/MOR inh 2 inactive | TRPC6 inh conf inactive
Cn1c(=O)c(C(=O)Nc2ccccn2)c(O)c2ccccc21	TRPC6 inhibitor -8.7 | TRPC4 spec 2 inactive | TRPC4 spec -21% | HEK293 MPD ctr 2-1 inactive | HEK293 MPD ctr-1 -327% | TRPC6 inh conf inactive | TRPC6 act confirm inactive
N#Cc1ccccc1CN1C(=O)c2ccccc2S1(=O)=O	none
CCOC(=O)c1ccc(NC(=O)CC2C(=O)N(c3ccc(F)cc3)C(=O)N2CCC(C)C)cc1 (stereo not given)	TRPC6 inhibitor -5.84 | HEK293 MPD ctr-2 inactive | HEK293 MPD ctr 2-2 inactive | TRPC4/MOR mod inactive | TRPC4/MOR inh 2 inactive | TRPC6 inh conf 41.5%
O=c1cc(C(F)(F)F)[nH]c2ccc(OC(F)(F)F)cc12	TRPC6 inhibitor -7.1 | TRPC4 spec 2 inactive | TRPC4 spec 23% | HEK293 MPD ctr 2-1 22% | HEK293 MPD ctr-1 13% | TRPC6 inh conf 104%
O=C(Cc1ccccc1)NC1(Cc2ccc(O)cc2)CCCCC1	none
NC(=O)CNC(=O)[C@@H]1CC2(CC(c3ccc(Cl)cc3)=NO2)CN1C(=O)c1ccccc1 (stereo not given in full)	none
CCCCn1c(N)c(N(CCOC)C(=O)COC(=O)CSc2cc(C)c3ccccc3n2)c(=O)[nH]c1=O	none
Cc1ccc(NC2CCCN(C(=O)c3cnc4ccccn4c3=O)C2)cc1C (stereo not given)	none
Cc1[nH]c(=O)c(C#N)c(C)c1CCC(=O)NCc1ccc(Cl)cc1	none
Cc1ccccc1N(CC(=O)NC1CCCCC1)C(=O)CCCC(=O)Nc1ccccn1	none
N#Cc1cc2c(=O)n3ccccc3nc2n(CCCN2CCOCC2)c1=O	TRPC6 inhibitor -12 | HEK293 MPD ctr-2 -285% | HEK293 MPD ctr 2-2 85% | TRPC4/MOR mod -48% | TRPC4/MOR inh 2 49% | TRPC6 inh conf 56% | TRPC6 act confirm inactive
CN(C)C(CNC(=O)CNC(=O)c1ccc2ccccc2c1)c1ccccc1 (stereo not given)	none
Cc1cc(NC(=O)CCC(=O)N(C2CC2)C2(C(=O)NC3CCCC3)CCC(C)CC2)no1 (stereo not given)	TRPC6 inhibitor -5.1 | HEK293 MPD ctr-2 inactive | HEK293 MPD ctr 2-2 inactive | TRPC4/MOR mod 18% | TRPC4/MOR inh 2 inactive | TRPC6 inh conf inactive
COC(=O)c1ccc(NC(=O)c2snnc2-c2ccccc2)cc1	TRPC6 inhibitor -7.3 | TRPC4 spec 2 inactive | TRPC4 spec inactive | HEK293 MPD ctr 2-1 inactive | HEK293 MPD ctr-1 inactive | TRPC6 inh conf 93%
Cc1cc(C)c(S(=O)(=O)N2CCN(C(=O)c3cccs3)CC2)c(C)c1	none
CC(C)(C)c1ccc(OCCCCCCN2CCNCC2)cc1	TRPC6 inhibitor -7.7 | TRPC4 spec 2 52% | TRPC4 spec -0.1% | HEK293 MPD ctr 2-1 inactive | HEK293 MPD ctr-1 2.7% | TRPC6 inh conf 61% | TRPC6 act confirm inactive
C(=N\Nc1ncnc2sc3c(c12)CCC3)/c1ccncc1	none
O=C(OC1CCN(c2ncc(C(F)(F)F)cc2Cl)CC1)c1ccccc1	none
COC(=O)c1ccccc1NC(=O)Cn1c(=O)n(CCC(=O)NC2CCN(Cc3ccccc3)CC2)c(=O)c2ccccc21	none

Assay outcomes deposited in PubChem BioAssay by Johns Hopkins Ion Channel Center.
